Calls of active or inactive are those of the source. The calls are words filed in the database; no cut-off is given here.
Columns and labels:
Puccinia triticina [1] = test: Fungicidal activity against Puccinia triticina assessed as inhibition of disease development in compound treated leaf pieces at 200 ppm relative to untreated control (wheat-curative); assay type: functional
Summary of the method: (§1)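 Curative wheat leaf-piece test against Puccinia triticina. Leaf pieces inoculated with spores first, then treated with formulated compound at 200, 60 or 20 ppm. Disease scored 3–9 days after inoculation as percent inhibition versus untreated controls. Values are the mean across replicates.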

Amaranthus retroflexus [2] = test: Herbicidal activity against Amaranthus retroflexus assessed as growth inhibition at 1 kg/ha postemergence treatment by glasshouse test; assay type: functional; conditions: post-emergence, read-out: GI
Summary of the method: (§2)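 Glasshouse screen with pre- or postemergence application at 1.0 kg/ha. Result given as percent inhibition of plant growth; norflurazon and glyphosate used as controls.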

Stellaria media [3] = test: Herbicidal activity against Stellaria media assessed as growth inhibition at 1 kg/ha preemergence treatment by glasshouse test; assay type: functional; conditions: pre-emergence, read-out: GI; summary of the method: as §2
Zymoseptoria tritici = test: Fungicidal activity against Zymoseptoria tritici assessed as inhibition of mycelia growth at 100 ppm; assay type: functional, organism-based
Brassica napus [4] = test: Herbicidal activity against Brassica napus (oilseed rape) at 1.5 kg/ha postemergence treatment measured after 10 days by glasshouse test; assay type: functional; conditions: post-emergence, 240 h
Summary of the method: (§3)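 Glasshouse pre/postemergence test, each treatment in triplicate. Above-ground fresh weight measured 10 days after treatment. Result expressed as percent inhibition versus control, from 0 (no control) to 100 (complete control); glyphosate used as positive control.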

Puccinia triticina [5] = test: Fungicidal activity against Puccinia triticina assessed as inhibition of disease development in compound treated leaf pieces at 60 ppm relative to untreated control (wheat-curative); assay type: functional; summary of the method: as §1
[6] = tested on: Blumeria graminis f. sp. tritici; test: Fungicidal activity against Blumeria graminis f. sp. tritici assessed as inhibition of disease development in compound treated leaf pieces at 200 ppm relative to untreated control (wheat-preventative); assay type: functional
Plasmopara viticola [7] = test: Fungicidal activity against Plasmopara viticola assessed as inhibition of disease development in compound treated leaf pieces at 200 ppm relative to untreated control (grapevine-preventative); assay type: functional
Summary of the method: (§4)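 Preventative leaf-piece test on host tissue (tomato, vine, wheat or barley). Formulated compound applied at 200, 60 and 20 ppm before spore inoculation. Disease scored 3–9 days after inoculation, depending on the pathogen, as percent inhibition of disease development versus untreated controls. Values are the mean across replicates.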

Triticum aestivum [8] = test: Phytotoxicity against Triticum aestivum (wheat) plant at 60 ppm; assay type: organism-based; conditions: in vivo
Echinochloa crus-galli [9] = test: Herbicidal activity against Echinochloa crus-galli (barnyard grass) at 1.5 kg/ha preemergence treatment measured after 10 days by glasshouse test; assay type: functional; conditions: pre-emergence, 240 h; summary of the method: as §3
[10] = tested on: Blumeria graminis f. sp. tritici; test: Fungicidal activity against Blumeria graminis f. sp. tritici assessed as inhibition of disease development in compound treated leaf pieces at 20 ppm relative to untreated control (wheat-preventative); assay type: functional
Stellaria media [11] = test: Herbicidal activity against Stellaria media assessed as growth inhibition at 1 kg/ha postemergence treatment by glasshouse test; assay type: functional; conditions: post-emergence, read-out: GI; summary of the method: as §2
Digitaria sanguinalis [12] = test: Herbicidal activity against Digitaria sanguinalis (hairy crabgrass) assessed as growth inhibition at 1 kg/ha postemergence treatment by glasshouse test; assay type: functional; conditions: post-emergence, read-out: GI; summary of the method: as §2
Phytophthora infestans [13] = test: Fungicidal activity against Phytophthora infestans assessed as inhibition of mycelia growth at 200 ppm; assay type: functional, organism-based
Pyrenophora teres [14] = test: Fungicidal activity against Pyrenophora teres assessed as inhibition of disease development in compound treated leaf pieces at 60 ppm relative to untreated control (barley-preventative); assay type: functional; summary of the method: as §4
Brassica napus [15] = test: Herbicidal activity against Brassica napus (oilseed rape) at 1.5 kg/ha preemergence treatment measured after 10 days by glasshouse test; assay type: functional; conditions: pre-emergence, 240 h; summary of the method: as §3
Phytophthora infestans [16] = test: Fungicidal activity against Phytophthora infestans assessed as inhibition of disease development in compound treated leaf pieces at 20 ppm relative to untreated control (tomato-preventative); assay type: functional; summary of the method: as §4
Amaranthus retroflexus [17] = test: Herbicidal activity against Amaranthus retroflexus assessed as growth inhibition at 1 kg/ha preemergence treatment by glasshouse test; assay type: functional; conditions: pre-emergence, read-out: GI; summary of the method: as §2
Plasmopara viticola [18] = test: Fungicidal activity against Plasmopara viticola assessed as inhibition of disease development in compound treated leaf pieces at 20 ppm relative to untreated control (grapevine-preventative); assay type: functional; summary of the method: as §4
Puccinia triticina [19] = test: Fungicidal activity against Puccinia triticina assessed as inhibition of disease development in compound treated leaf pieces at 20 ppm relative to untreated control (wheat-preventative); assay type: functional; summary of the method: as §4
Pyrenophora teres [20] = test: Fungicidal activity against Pyrenophora teres assessed as inhibition of disease development in compound treated leaf pieces at 20 ppm relative to untreated control (barley-preventative); assay type: functional; summary of the method: as §4
Botrytis cinerea = test: Fungicidal activity against Botryotinia fuckeliana assessed as inhibition of mycelia growth at 2 ppm; assay type: functional, organism-based
Summary of the method: (§5)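 Mycelial growth test in 96-well plates: compound incorporated into artificial growth medium at 2 ppm, two replicates per rate. Each well scored 99 for complete, 55 for partial or 0 for no inhibition. Values are the mean across replicates; azoxystrobin and prochloraz used as positive controls.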

Aphididae = test: Insecticidal activity against Aphididae (aphids) assessed as mortality at 1000 ppm by leaf-disk assay; assay type: functional, organism-based
Summary of the method: (§6)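 Leaf-disk assay at 1000 ppm, three replicates. Plates kept 5–9 days in controlled-environment cabinets. Mortality judged against untreated wells: 99 for significant mortality, 0 otherwise. Values are the mean of three; thiamethoxam and indoxacarb used as positive controls.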

Heliothis virescens = test: Insecticidal activity against Lepidoptera Heliothis virescens (tobacco budworm) assessed as mortality at 1000 ppm by leaf-disk assay; assay type: functional, organism-based; summary of the method: as §6
Digitaria sanguinalis [21] = test: Herbicidal activity against Digitaria sanguinalis (hairy crabgrass) assessed as growth inhibition at 1 kg/ha preemergence treatment by glasshouse test; assay type: functional; conditions: pre-emergence, read-out: GI; summary of the method: as §2
[22] = tested on: Blumeria graminis f. sp. tritici; test: Fungicidal activity against Blumeria graminis f. sp. tritici assessed as inhibition of disease development in compound treated leaf pieces at 60 ppm relative to untreated control (wheat-preventative); assay type: functional
Triticum aestivum [23] = test: Phytotoxicity against Triticum aestivum (wheat) plant at 200 ppm; assay type: organism-based; conditions: in vivo
Echinochloa crus-galli [24] = test: Herbicidal activity against Echinochloa crus-galli (barnyard grass) at 1.5 kg/ha postemergence treatment measured after 10 days by glasshouse test; assay type: functional; conditions: post-emergence, 240 h; summary of the method: as §3
Arabidopsis thaliana = test: Herbicidal activity against Arabidopsis thaliana assessed as growth inhibition at 10 ppm by 96-well plate test; assay type: functional; conditions: read-out: GI
Summary of the method: (§7)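 96-well plate herbicide screen: Arabidopsis thaliana at 10 ppm and Poa annua at 32 ppm, two replicates. Plates incubated seven days in a controlled-environment cabinet. Each replicate scored 0 (no visible effect) or 99 (herbicidal effect); values are the mean of the two. Atrazine used as reference.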

Puccinia triticina [25] = test: Fungicidal activity against Puccinia triticina assessed as inhibition of disease development in compound treated leaf pieces at 20 ppm relative to untreated control (wheat-curative); assay type: functional; summary of the method: as §1
Lolium perenne [26] = test: Herbicidal activity against Lolium perenne (perennial ryegrass) assessed as growth inhibition at 1 kg/ha preemergence treatment by glasshouse test; assay type: functional; conditions: pre-emergence, read-out: GI; summary of the method: as §2
Pyrenophora teres [27] = test: Fungicidal activity against Pyrenophora teres assessed as inhibition of disease development in compound treated leaf pieces at 200 ppm relative to untreated control (barley-preventative); assay type: functional; summary of the method: as §4
Alternaria solani [28] = test: Fungicidal activity against Alternaria solani assessed as inhibition of disease development in compound treated leaf pieces at 200 ppm relative to untreated control (tomato-preventative); assay type: functional; summary of the method: as §4
Parastagonospora nodorum = test: Fungicidal activity against Phaeosphaeria nodorum assessed as inhibition of disease development in compound treated leaf pieces at 20 ppm relative to untreated control (wheat preventative); assay type: functional; summary of the method: as §4
Poa annua = test: Herbicidal activity against Poa annua assessed as growth inhibition at 32 ppm by 96-well plate test; assay type: functional; conditions: read-out: GI; summary of the method: as §7
Plasmopara viticola [29] = test: Fungicidal activity against Plasmopara viticola assessed as inhibition of disease development in compound treated leaf pieces at 60 ppm relative to untreated control (grapevine-preventative); assay type: functional; summary of the method: as §4
Puccinia triticina [30] = test: Fungicidal activity against Puccinia triticina assessed as inhibition of disease development in compound treated leaf pieces at 60 ppm relative to untreated control (wheat-preventative); assay type: functional; summary of the method: as §4
Pythium dissimile = test: Fungicidal activity against Pythium dissimile assessed as inhibition of mycelia growth at 2 ppm; assay type: functional, organism-based; summary of the method: as §5
Phytophthora infestans [31] = test: Fungicidal activity against Phytophthora infestans assessed as inhibition of disease development in compound treated leaf pieces at 200 ppm relative to untreated control (tomato-preventative); assay type: functional; summary of the method: as §4
Fusarium graminearum = test: Fungicidal activity against Fusarium graminearum assessed as inhibition of mycelia growth at 2 ppm; assay type: functional, organism-based; summary of the method: as §5
Puccinia triticina [32] = test: Fungicidal activity against Puccinia triticina assessed as inhibition of disease development in compound treated leaf pieces at 200 ppm relative to untreated control (wheat-preventative); assay type: functional; summary of the method: as §4
Alternaria solani [33] = test: Fungicidal activity against Alternaria solani assessed as inhibition of disease development in compound treated leaf pieces at 60 ppm relative to untreated control (tomato-preventative); assay type: functional; summary of the method: as §4
Alternaria solani [34] = test: Fungicidal activity against Alternaria solani assessed as inhibition of disease development in compound treated leaf pieces at 20 ppm relative to untreated control (tomato-preventative); assay type: functional; summary of the method: as §4
Phytophthora infestans [35] = test: Fungicidal activity against Phytophthora infestans assessed as inhibition of disease development in compound treated leaf pieces at 60 ppm relative to untreated control (tomato-preventative); assay type: functional; summary of the method: as §4
Lolium perenne [36] = test: Herbicidal activity against Lolium perenne (perennial ryegrass) assessed as growth inhibition at 1 kg/ha postemergence treatment by glasshouse test; assay type: functional; conditions: post-emergence, read-out: GI; summary of the method: as §2
Alternaria solani [37] = test: Fungicidal activity against Alternaria solani assessed as inhibition of mycelia growth at 2 ppm; assay type: functional, organism-based; summary of the method: as §5

SMILES: CC(C)Nc1nc(Cl)nc(NCc2ccc(Cl)nc2)n1
- inhibition at 200 ppm (Puccinia triticina [1]): 100%
- inhibition of growth at 1000 g/ha (Amaranthus retroflexus [2]): 100%
- inhibition of growth at 1000 g/ha (Stellaria media [3]): 80%
- inhibition (Zymoseptoria tritici): Active
- inhibition at 1500 g/ha (Brassica napus [4]): 100%
- inhibition at 60 ppm (Puccinia triticina [5]): 100%
- inhibition at 200 ppm [6]: 90%
- inhibition at 200 ppm (Plasmopara viticola [7]): 0%
- Activity (Triticum aestivum [8]): Toxic
- inhibition at 1500 g/ha (Echinochloa crus-galli [9]): 68.9%
- inhibition at 20 ppm [10]: 0%
- inhibition of growth at 1000 g/ha (Stellaria media [11]): 100%
- inhibition of growth at 1000 g/ha (Digitaria sanguinalis [12]): 0%
- inhibition (Phytophthora infestans [13]): inactive
- inhibition at 60 ppm (Pyrenophora teres [14]): 0%
- inhibition at 1500 g/ha (Brassica napus [15]): 100%
- inhibition at 20 ppm (Phytophthora infestans [16]): 0%
- inhibition of growth at 1000 g/ha (Amaranthus retroflexus [17]): 100%
- inhibition at 20 ppm (Plasmopara viticola [18]): 0%
- inhibition at 20 ppm (Puccinia triticina [19]): 0%
- inhibition at 20 ppm (Pyrenophora teres [20]): 0%
- inhibition (Botrytis cinerea): inactive
- mortality (Aphididae): inactive
- mortality (Heliothis virescens): inactive
- inhibition of growth at 1000 g/ha (Digitaria sanguinalis [21]): 0%
- inhibition at 60 ppm [22]: 0%
- Activity (Triticum aestivum [23]): Toxic
- inhibition at 1500 g/ha (Echinochloa crus-galli [24]): 68.6%
- inhibition of growth at 10 ppm (Arabidopsis thaliana): 99%
- inhibition at 20 ppm (Puccinia triticina [25]): 100%
- inhibition of growth at 1000 g/ha (Lolium perenne [26]): 70%
- inhibition at 200 ppm (Pyrenophora teres [27]): 0%
- inhibition at 200 ppm (Alternaria solani [28]): 0%
- inhibition at 20 ppm (Parastagonospora nodorum): 0%
- inhibition of growth at 32 ppm (Poa annua): 0%
- inhibition at 60 ppm (Plasmopara viticola [29]): 0%
- inhibition at 60 ppm (Puccinia triticina [30]): 70%
- inhibition (Pythium dissimile): inactive
- inhibition at 200 ppm (Phytophthora infestans [31]): 0%
- inhibition (Fusarium graminearum): inactive
- inhibition at 200 ppm (Puccinia triticina [32]): 100%
- inhibition at 60 ppm (Alternaria solani [33]): 0%
- inhibition at 20 ppm (Alternaria solani [34]): 0%
- inhibition at 60 ppm (Phytophthora infestans [35]): 0%
- inhibition of growth at 1000 g/ha (Lolium perenne [36]): 80%
- inhibition (Alternaria solani [37]): inactive

— ChEMBL document CHEMBL3046679, “Design, synthesis, and biological activities of arylmethylamine substituted chlorotriazine and methylthiotriazine compounds” (J Agric Food Chem, 2011)
